Active and inactive are the calls of the source. No cut-off for these calls is given here.
What was measured:
Triticum aestivum [1] = test: Phytotoxicity against Triticum aestivum (wheat) plant at 60 ppm; assay type: organism-based; conditions: in vivo
Arabidopsis thaliana = test: Herbicidal activity against Arabidopsis thaliana assessed as growth inhibition at 10 ppm by 96-well plate test; assay type: functional; conditions: read-out: GI
Method in brief: (§1)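 96-well plate herbicide screen: Arabidopsis thaliana at 10 ppm and Poa annua at 32 ppm, two replicates. Plates incubated seven days in a controlled-environment cabinet. Each replicate scored 0 (no visible effect) or 99 (herbicidal effect); values are the mean of the two. Atrazine used as reference.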

Pyrenophora teres [2] = test: Fungicidal activity against Pyrenophora teres assessed as inhibition of disease development in compound treated leaf pieces at 200 ppm relative to untreated control (barley-preventative); assay type: functional
Method in brief: (§2)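 Preventative leaf-piece test on host tissue (tomato, vine, wheat or barley). Formulated compound applied at 200, 60 and 20 ppm before spore inoculation. Disease scored 3–9 days after inoculation, depending on the pathogen, as percent inhibition of disease development versus untreated controls. Values are the mean across replicates.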

Triticum aestivum [3] = test: Phytotoxicity against Triticum aestivum (wheat) plant at 200 ppm; assay type: organism-based; conditions: in vivo
Heliothis virescens = test: Insecticidal activity against Lepidoptera Heliothis virescens (tobacco budworm) assessed as mortality at 1000 ppm by leaf-disk assay; assay type: functional, organism-based
Method in brief: (§3)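 Leaf-disk assay at 1000 ppm, three replicates. Plates kept 5–9 days in controlled-environment cabinets. Mortality judged against untreated wells: 99 for significant mortality, 0 otherwise. Values are the mean of three; thiamethoxam and indoxacarb used as positive controls.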

Puccinia triticina [4] = test: Fungicidal activity against Puccinia triticina assessed as inhibition of disease development in compound treated leaf pieces at 20 ppm relative to untreated control (wheat-curative); assay type: functional
Method in brief: (§4)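 Curative wheat leaf-piece test against Puccinia triticina. Leaf pieces inoculated with spores first, then treated with formulated compound at 200, 60 or 20 ppm. Disease scored 3–9 days after inoculation as percent inhibition versus untreated controls. Values are the mean across replicates.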

Poa annua = test: Herbicidal activity against Poa annua assessed as growth inhibition at 32 ppm by 96-well plate test; assay type: functional; conditions: read-out: GI; method in brief: as §1
Echinochloa crus-galli [5] = test: Herbicidal activity against Echinochloa crus-galli (barnyard grass) at 1.5 kg/ha preemergence treatment measured after 10 days by glasshouse test; assay type: functional; conditions: pre-emergence, 240 h
Method in brief: (§5)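 Glasshouse pre/postemergence test, each treatment in triplicate. Above-ground fresh weight measured 10 days after treatment. Result expressed as percent inhibition versus control, from 0 (no control) to 100 (complete control); glyphosate used as positive control.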

Plasmopara viticola [6] = test: Fungicidal activity against Plasmopara viticola assessed as inhibition of disease development in compound treated leaf pieces at 200 ppm relative to untreated control (grapevine-preventative); assay type: functional; method in brief: as §2
Parastagonospora nodorum = test: Fungicidal activity against Phaeosphaeria nodorum assessed as inhibition of disease development in compound treated leaf pieces at 20 ppm relative to untreated control (wheat preventative); assay type: functional; method in brief: as §2
Pythium dissimile = test: Fungicidal activity against Pythium dissimile assessed as inhibition of mycelia growth at 2 ppm; assay type: functional, organism-based
Method in brief: (§6)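 Mycelial growth test in 96-well plates: compound incorporated into artificial growth medium at 2 ppm, two replicates per rate. Each well scored 99 for complete, 55 for partial or 0 for no inhibition. Values are the mean across replicates; azoxystrobin and prochloraz used as positive controls.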

Amaranthus retroflexus [7] = test: Herbicidal activity against Amaranthus retroflexus assessed as growth inhibition at 1 kg/ha postemergence treatment by glasshouse test; assay type: functional; conditions: post-emergence, read-out: GI
Method in brief: (§7)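 Glasshouse screen with pre- or postemergence application at 1.0 kg/ha. Result given as percent inhibition of plant growth; norflurazon and glyphosate used as controls.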

Aphididae = test: Insecticidal activity against Aphididae (aphids) assessed as mortality at 1000 ppm by leaf-disk assay; assay type: functional, organism-based; method in brief: as §3
[8] = system: Blumeria graminis f. sp. tritici; test: Fungicidal activity against Blumeria graminis f. sp. tritici assessed as inhibition of disease development in compound treated leaf pieces at 20 ppm relative to untreated control (wheat-preventative); assay type: functional
Amaranthus retroflexus [9] = test: Herbicidal activity against Amaranthus retroflexus assessed as growth inhibition at 1 kg/ha preemergence treatment by glasshouse test; assay type: functional; conditions: pre-emergence, read-out: GI; method in brief: as §7
[10] = system: Blumeria graminis f. sp. tritici; test: Fungicidal activity against Blumeria graminis f. sp. tritici assessed as inhibition of disease development in compound treated leaf pieces at 200 ppm relative to untreated control (wheat-preventative); assay type: functional
Puccinia triticina [11] = test: Fungicidal activity against Puccinia triticina assessed as inhibition of disease development in compound treated leaf pieces at 60 ppm relative to untreated control (wheat-preventative); assay type: functional; method in brief: as §2
Alternaria solani [12] = test: Fungicidal activity against Alternaria solani assessed as inhibition of disease development in compound treated leaf pieces at 20 ppm relative to untreated control (tomato-preventative); assay type: functional; method in brief: as §2
Lolium perenne [13] = test: Herbicidal activity against Lolium perenne (perennial ryegrass) assessed as growth inhibition at 1 kg/ha preemergence treatment by glasshouse test; assay type: functional; conditions: pre-emergence, read-out: GI; method in brief: as §7
Alternaria solani [14] = test: Fungicidal activity against Alternaria solani assessed as inhibition of disease development in compound treated leaf pieces at 60 ppm relative to untreated control (tomato-preventative); assay type: functional; method in brief: as §2
Phytophthora infestans [15] = test: Fungicidal activity against Phytophthora infestans assessed as inhibition of mycelia growth at 200 ppm; assay type: functional, organism-based
Plasmopara viticola [16] = test: Fungicidal activity against Plasmopara viticola assessed as inhibition of disease development in compound treated leaf pieces at 60 ppm relative to untreated control (grapevine-preventative); assay type: functional; method in brief: as §2
Echinochloa crus-galli [17] = test: Herbicidal activity against Echinochloa crus-galli (barnyard grass) at 1.5 kg/ha postemergence treatment measured after 10 days by glasshouse test; assay type: functional; conditions: post-emergence, 240 h; method in brief: as §5
Fusarium graminearum = test: Fungicidal activity against Fusarium graminearum assessed as inhibition of mycelia growth at 2 ppm; assay type: functional, organism-based; method in brief: as §6
Puccinia triticina [18] = test: Fungicidal activity against Puccinia triticina assessed as inhibition of disease development in compound treated leaf pieces at 20 ppm relative to untreated control (wheat-preventative); assay type: functional; method in brief: as §2
Lolium perenne [19] = test: Herbicidal activity against Lolium perenne (perennial ryegrass) assessed as growth inhibition at 1 kg/ha postemergence treatment by glasshouse test; assay type: functional; conditions: post-emergence, read-out: GI; method in brief: as §7
[20] = system: Blumeria graminis f. sp. tritici; test: Fungicidal activity against Blumeria graminis f. sp. tritici assessed as inhibition of disease development in compound treated leaf pieces at 60 ppm relative to untreated control (wheat-preventative); assay type: functional
Alternaria solani [21] = test: Fungicidal activity against Alternaria solani assessed as inhibition of disease development in compound treated leaf pieces at 200 ppm relative to untreated control (tomato-preventative); assay type: functional; method in brief: as §2
Pyrenophora teres [22] = test: Fungicidal activity against Pyrenophora teres assessed as inhibition of disease development in compound treated leaf pieces at 60 ppm relative to untreated control (barley-preventative); assay type: functional; method in brief: as §2
Puccinia triticina [23] = test: Fungicidal activity against Puccinia triticina assessed as inhibition of disease development in compound treated leaf pieces at 60 ppm relative to untreated control (wheat-curative); assay type: functional; method in brief: as §4
Pyrenophora teres [24] = test: Fungicidal activity against Pyrenophora teres assessed as inhibition of disease development in compound treated leaf pieces at 20 ppm relative to untreated control (barley-preventative); assay type: functional; method in brief: as §2
Botrytis cinerea = test: Fungicidal activity against Botryotinia fuckeliana assessed as inhibition of mycelia growth at 2 ppm; assay type: functional, organism-based; method in brief: as §6
Puccinia triticina [25] = test: Fungicidal activity against Puccinia triticina assessed as inhibition of disease development in compound treated leaf pieces at 200 ppm relative to untreated control (wheat-curative); assay type: functional; method in brief: as §4
Brassica napus [26] = test: Herbicidal activity against Brassica napus (oilseed rape) at 1.5 kg/ha postemergence treatment measured after 10 days by glasshouse test; assay type: functional; conditions: post-emergence, 240 h; method in brief: as §5
Puccinia triticina [27] = test: Fungicidal activity against Puccinia triticina assessed as inhibition of disease development in compound treated leaf pieces at 200 ppm relative to untreated control (wheat-preventative); assay type: functional; method in brief: as §2
Phytophthora infestans [28] = test: Fungicidal activity against Phytophthora infestans assessed as inhibition of disease development in compound treated leaf pieces at 200 ppm relative to untreated control (tomato-preventative); assay type: functional; method in brief: as §2
Brassica napus [29] = test: Herbicidal activity against Brassica napus (oilseed rape) at 1.5 kg/ha preemergence treatment measured after 10 days by glasshouse test; assay type: functional; conditions: pre-emergence, 240 h; method in brief: as §5
Alternaria solani [30] = test: Fungicidal activity against Alternaria solani assessed as inhibition of mycelia growth at 2 ppm; assay type: functional, organism-based; method in brief: as §6
Plasmopara viticola [31] = test: Fungicidal activity against Plasmopara viticola assessed as inhibition of disease development in compound treated leaf pieces at 20 ppm relative to untreated control (grapevine-preventative); assay type: functional; method in brief: as §2
Phytophthora infestans [32] = test: Fungicidal activity against Phytophthora infestans assessed as inhibition of disease development in compound treated leaf pieces at 60 ppm relative to untreated control (tomato-preventative); assay type: functional; method in brief: as §2
Stellaria media [33] = test: Herbicidal activity against Stellaria media assessed as growth inhibition at 1 kg/ha preemergence treatment by glasshouse test; assay type: functional; conditions: pre-emergence, read-out: GI; method in brief: as §7
Stellaria media [34] = test: Herbicidal activity against Stellaria media assessed as growth inhibition at 1 kg/ha postemergence treatment by glasshouse test; assay type: functional; conditions: post-emergence, read-out: GI; method in brief: as §7
Zymoseptoria tritici = test: Fungicidal activity against Zymoseptoria tritici assessed as inhibition of mycelia growth at 100 ppm; assay type: functional, organism-based
Digitaria sanguinalis [35] = test: Herbicidal activity against Digitaria sanguinalis (hairy crabgrass) assessed as growth inhibition at 1 kg/ha postemergence treatment by glasshouse test; assay type: functional; conditions: post-emergence, read-out: GI; method in brief: as §7
Phytophthora infestans [36] = test: Fungicidal activity against Phytophthora infestans assessed as inhibition of disease development in compound treated leaf pieces at 20 ppm relative to untreated control (tomato-preventative); assay type: functional; method in brief: as §2
Digitaria sanguinalis [37] = test: Herbicidal activity against Digitaria sanguinalis (hairy crabgrass) assessed as growth inhibition at 1 kg/ha preemergence treatment by glasshouse test; assay type: functional; conditions: pre-emergence, read-out: GI; method in brief: as §7

CC(C)Nc1nc(Cl)nc(NCc2ccc(Cl)nc2)n1
Activity (Triticum aestivum [1]): Toxic | inhibition of growth at 10 ppm (Arabidopsis thaliana): 99% | inhibition at 200 ppm (Pyrenophora teres [2]): 0% | Activity (Triticum aestivum [3]): Toxic | mortality (Heliothis virescens): inactive | inhibition at 20 ppm (Puccinia triticina [4]): 100% | inhibition of growth at 32 ppm (Poa annua): 0% | inhibition at 1500 g/ha (Echinochloa crus-galli [5]): 68.9% | inhibition at 200 ppm (Plasmopara viticola [6]): 0% | inhibition at 20 ppm (Parastagonospora nodorum): 0% | inhibition (Pythium dissimile): inactive | inhibition of growth at 1000 g/ha (Amaranthus retroflexus [7]): 100% | mortality (Aphididae): inactive | inhibition at 20 ppm [8]: 0% | inhibition of growth at 1000 g/ha (Amaranthus retroflexus [9]): 100% | inhibition at 200 ppm [10]: 90% | inhibition at 60 ppm (Puccinia triticina [11]): 70% | inhibition at 20 ppm (Alternaria solani [12]): 0% | inhibition of growth at 1000 g/ha (Lolium perenne [13]): 70% | inhibition at 60 ppm (Alternaria solani [14]): 0% | inhibition (Phytophthora infestans [15]): inactive | inhibition at 60 ppm (Plasmopara viticola [16]): 0% | inhibition at 1500 g/ha (Echinochloa crus-galli [17]): 68.6% | inhibition (Fusarium graminearum): inactive | inhibition at 20 ppm (Puccinia triticina [18]): 0% | inhibition of growth at 1000 g/ha (Lolium perenne [19]): 80% | inhibition at 60 ppm [20]: 0% | inhibition at 200 ppm (Alternaria solani [21]): 0% | inhibition at 60 ppm (Pyrenophora teres [22]): 0% | inhibition at 60 ppm (Puccinia triticina [23]): 100% | inhibition at 20 ppm (Pyrenophora teres [24]): 0% | inhibition (Botrytis cinerea): inactive | inhibition at 200 ppm (Puccinia triticina [25]): 100% | inhibition at 1500 g/ha (Brassica napus [26]): 100% | inhibition at 200 ppm (Puccinia triticina [27]): 100% | inhibition at 200 ppm (Phytophthora infestans [28]): 0% | inhibition at 1500 g/ha (Brassica napus [29]): 100% | inhibition (Alternaria solani [30]): inactive | inhibition at 20 ppm (Plasmopara viticola [31]): 0% | inhibition at 60 ppm (Phytophthora infestans [32]): 0% | inhibition of growth at 1000 g/ha (Stellaria media [33]): 80% | inhibition of growth at 1000 g/ha (Stellaria media [34]): 100% | inhibition (Zymoseptoria tritici): Active | inhibition of growth at 1000 g/ha (Digitaria sanguinalis [35]): 0% | inhibition at 20 ppm (Phytophthora infestans [36]): 0% | inhibition of growth at 1000 g/ha (Digitaria sanguinalis [37]): 0%

From ChEMBL document CHEMBL3046679, “Design, synthesis, and biological activities of arylmethylamine substituted chlorotriazine and methylthiotriazine compounds” (J Agric Food Chem, 2011)
